From ChEMBL document CHEMBL1255185, “Substituted 4-amino-1H-pyrazolo[3,4-d]pyrimidines as multi-targeted inhibitors of insulin-like growth factor-1 receptor (IGF1R) and members of ErbB-family receptor kinases” (Bioorg Med Chem Lett, 2010)
Active and inactive are the calls of the source. No cut-off for these calls is given here.

Columns and labels:
[1] = biological target: Epidermal growth factor receptor (Homo sapiens, UniProt P04626+P00533+Q15303+P21860); assay: Inhibition of EGFR L858 mutant; format: protein assay
Method in brief: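 Kinase inhibition was measured in a homogeneous time-resolved fluorescence assay. The EGFR enzyme construct carries the L858R activating mutation.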

[2] = biological target: T1, Receptor tyrosine-protein kinase erbB-2 (Homo sapiens, UniProt P04626); assay: Inhibition of ErbB2
[3] = biological target: T2, Insulin-like growth factor 1 receptor (Homo sapiens, UniProt P08069); assay: Inhibition of IGF1R
[4] = Half life in iv dosed rat; format: ADME, organism-based; details: in vivo
[5] = Tmax in po dosed C57BL/6 mouse; format: ADME, organism-based; details: in vivo
Method in brief: (§1)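 Mouse oral PK used a 10 mg/kg dose. AUC is normalized to dose (per mg/kg), and F is oral bioavailability.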

[6] = test system: Mus musculus; assay: Dose normalized AUC in po dosed C57BL/6 mouse; format: ADME, organism-based; details: in vivo; method in brief: as §1
[7] = biological target: T1, Receptor tyrosine-protein kinase erbB-2; assay: Inhibition of ERBb2 phosphorylation in human BT474 cells by ELISA; format: cell-based, BT-474
Method in brief: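 ErbB2 phosphorylation was read out in ELISA format in BT474 human breast tumour cells, which highly express ErbB2.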

[8] = test system: Rattus norvegicus; assay: Dose normalized AUC in po dosed rat; format: ADME, organism-based; details: in vivo
Method in brief: (§2)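 Rat oral PK used a 5 mg/kg dose. AUC is normalized to dose (per mg/kg), and F is oral bioavailability.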

[9] = Oral bioavailability in rat at 5 mg/kg; format: ADME, organism-based; details: in vivo; method in brief: as §2
[10] = Oral bioavailability in C57BL/6 mouse at 10 mg/kg; format: ADME, organism-based; details: in vivo; method in brief: as §1
[11] = Cmax in rat at 5 mg/kg, po; format: ADME, organism-based; design: dose 5 mg/kg, route oral; details: in vivo; method in brief: as §2
[12] = test system: Mus musculus; assay: Inhibition of IGF1R phosphorylation in C57BL/6 mouse at 30 mg/kg, iv by Western blotting; format: functional
Method in brief: (§3)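 Female C57BL/6 mice were dosed iv with compound or vehicle; doses of 3, 10, 30 and 60 mg/kg were used. After 1 h, IGF-1 was given iv at 0.5 mg/kg, and mice were sacrificed 10 min later. Lung tissue was homogenized, and p-IGF1R and p-Akt were analyzed by Western blot. Drug levels in plasma and tissues were measured.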

[13] = test system: Mus musculus; assay: Inhibition of AKT phosphorylation in C57BL/6 mouse at 30 mg/kg, iv by Western blotting; format: functional, organism-based; design: dose 30 mg/kg; method in brief: as §3
[14] = Half life in iv dosed C57BL/6 mouse; format: ADME, organism-based; details: in vivo
[15] = Clearance in iv dosed rat; format: ADME, organism-based; details: in vivo
[16] = test system: Rattus norvegicus; assay: Dose normalized AUC in iv dosed rat; format: ADME, organism-based; details: in vivo
Method in brief: (§4)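 Intravenous PK: AUC is normalized to dose and expressed per mg/kg.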

[17] = biological target: Epidermal growth factor receptor (Homo sapiens, UniProt P00533); assay: Inhibition of EGFR phosphorylation in human MIAPaCa cells by ELISA; format: cell-based
[18] = Cmax in C57BL/6 mouse at 10 mg/kg, po; format: ADME, organism-based; design: dose 10 mg/kg, route oral; details: in vivo; method in brief: as §1
[19] = test system: Mus musculus; assay: Dose normalized AUC in iv dosed C57BL/6 mouse; format: ADME, organism-based; details: in vivo; method in brief: as §4
[20] = biological target: T2, Insulin-like growth factor 1 receptor; assay: Inhibition of IGF1R phosphorylation in human MIAPaCa cells by ELISA; format: cell-based
Method in brief: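 Cellular IGF1R phosphorylation was read out in ELISA format in MiaPaCa human pancreatic carcinoma cells, which express both IGF1R and EGFR.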

[21] = Tmax in po dosed rat; format: ADME, organism-based; details: in vivo; method in brief: as §2
[22] = Clearance in iv dosed C57BL/6 mouse; format: ADME, organism-based; details: in vivo

T2 sequence (P08069 31-736 limits assumed): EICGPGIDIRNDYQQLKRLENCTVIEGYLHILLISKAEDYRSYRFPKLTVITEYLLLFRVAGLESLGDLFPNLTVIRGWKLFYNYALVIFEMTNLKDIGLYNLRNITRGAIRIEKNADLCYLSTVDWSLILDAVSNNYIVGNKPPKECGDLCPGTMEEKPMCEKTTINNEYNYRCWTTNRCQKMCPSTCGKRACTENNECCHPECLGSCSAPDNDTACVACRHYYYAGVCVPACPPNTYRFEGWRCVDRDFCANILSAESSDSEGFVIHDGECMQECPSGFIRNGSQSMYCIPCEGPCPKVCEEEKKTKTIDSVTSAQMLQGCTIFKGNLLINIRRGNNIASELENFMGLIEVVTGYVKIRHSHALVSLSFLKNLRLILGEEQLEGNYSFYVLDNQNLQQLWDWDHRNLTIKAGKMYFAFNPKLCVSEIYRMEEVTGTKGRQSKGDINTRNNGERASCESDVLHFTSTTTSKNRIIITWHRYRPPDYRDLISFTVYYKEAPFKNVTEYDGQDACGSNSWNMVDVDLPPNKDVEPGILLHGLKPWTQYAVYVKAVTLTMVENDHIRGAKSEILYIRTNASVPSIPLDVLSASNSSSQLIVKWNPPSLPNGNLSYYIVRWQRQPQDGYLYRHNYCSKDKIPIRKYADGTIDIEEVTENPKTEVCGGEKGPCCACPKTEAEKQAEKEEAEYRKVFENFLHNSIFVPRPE
T2 sequence (P08069 741-1367 limits assumed): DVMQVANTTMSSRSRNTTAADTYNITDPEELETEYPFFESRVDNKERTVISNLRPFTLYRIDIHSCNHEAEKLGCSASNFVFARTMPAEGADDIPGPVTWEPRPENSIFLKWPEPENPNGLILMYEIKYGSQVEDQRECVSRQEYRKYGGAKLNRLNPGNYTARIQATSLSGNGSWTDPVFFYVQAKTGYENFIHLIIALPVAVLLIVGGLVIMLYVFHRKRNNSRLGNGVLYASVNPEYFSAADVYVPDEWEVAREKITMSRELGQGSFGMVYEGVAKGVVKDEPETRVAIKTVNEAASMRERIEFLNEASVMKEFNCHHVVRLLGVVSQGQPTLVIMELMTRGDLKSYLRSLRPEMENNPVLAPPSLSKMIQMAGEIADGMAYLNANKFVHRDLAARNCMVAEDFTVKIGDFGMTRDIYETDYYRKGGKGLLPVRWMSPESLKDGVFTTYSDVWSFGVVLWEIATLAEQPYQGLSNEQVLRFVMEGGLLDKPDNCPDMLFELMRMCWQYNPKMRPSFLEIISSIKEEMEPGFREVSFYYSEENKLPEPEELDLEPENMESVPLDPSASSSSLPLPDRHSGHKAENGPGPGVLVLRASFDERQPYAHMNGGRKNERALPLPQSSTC
Epidermal growth factor receptor (Homo sapiens, UniProt P00533), sequence (P00533 whole entry): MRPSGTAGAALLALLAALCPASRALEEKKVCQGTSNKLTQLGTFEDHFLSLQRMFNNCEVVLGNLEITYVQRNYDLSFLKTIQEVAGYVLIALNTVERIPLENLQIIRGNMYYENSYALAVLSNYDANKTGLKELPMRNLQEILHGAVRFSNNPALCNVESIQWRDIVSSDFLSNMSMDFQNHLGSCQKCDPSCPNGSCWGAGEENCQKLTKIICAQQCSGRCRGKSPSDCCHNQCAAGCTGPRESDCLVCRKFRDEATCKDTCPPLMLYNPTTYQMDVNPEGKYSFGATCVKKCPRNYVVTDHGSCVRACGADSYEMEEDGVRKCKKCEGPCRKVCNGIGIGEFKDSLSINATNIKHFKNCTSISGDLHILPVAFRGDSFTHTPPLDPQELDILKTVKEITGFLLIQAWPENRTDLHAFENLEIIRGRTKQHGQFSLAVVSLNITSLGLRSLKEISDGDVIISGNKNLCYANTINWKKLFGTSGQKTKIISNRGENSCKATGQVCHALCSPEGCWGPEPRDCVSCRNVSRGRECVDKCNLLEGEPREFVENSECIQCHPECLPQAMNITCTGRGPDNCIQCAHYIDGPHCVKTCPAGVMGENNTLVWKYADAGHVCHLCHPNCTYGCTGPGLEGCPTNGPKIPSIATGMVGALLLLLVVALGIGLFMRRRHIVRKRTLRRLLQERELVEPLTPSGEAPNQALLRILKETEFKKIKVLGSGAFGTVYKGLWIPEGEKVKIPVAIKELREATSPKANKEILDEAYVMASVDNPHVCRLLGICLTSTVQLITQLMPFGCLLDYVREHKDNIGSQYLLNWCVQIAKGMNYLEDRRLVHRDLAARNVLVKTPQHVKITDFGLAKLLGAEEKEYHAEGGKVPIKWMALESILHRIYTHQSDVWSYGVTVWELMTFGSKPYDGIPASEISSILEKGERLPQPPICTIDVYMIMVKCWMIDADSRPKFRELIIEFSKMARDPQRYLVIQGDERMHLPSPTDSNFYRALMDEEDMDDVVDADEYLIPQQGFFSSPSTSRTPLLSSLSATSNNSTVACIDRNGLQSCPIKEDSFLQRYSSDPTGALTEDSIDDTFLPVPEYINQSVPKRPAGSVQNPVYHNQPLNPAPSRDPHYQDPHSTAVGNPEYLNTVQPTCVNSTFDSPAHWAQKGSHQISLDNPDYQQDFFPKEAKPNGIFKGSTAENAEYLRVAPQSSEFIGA
T1 sequence (P04626 whole entry): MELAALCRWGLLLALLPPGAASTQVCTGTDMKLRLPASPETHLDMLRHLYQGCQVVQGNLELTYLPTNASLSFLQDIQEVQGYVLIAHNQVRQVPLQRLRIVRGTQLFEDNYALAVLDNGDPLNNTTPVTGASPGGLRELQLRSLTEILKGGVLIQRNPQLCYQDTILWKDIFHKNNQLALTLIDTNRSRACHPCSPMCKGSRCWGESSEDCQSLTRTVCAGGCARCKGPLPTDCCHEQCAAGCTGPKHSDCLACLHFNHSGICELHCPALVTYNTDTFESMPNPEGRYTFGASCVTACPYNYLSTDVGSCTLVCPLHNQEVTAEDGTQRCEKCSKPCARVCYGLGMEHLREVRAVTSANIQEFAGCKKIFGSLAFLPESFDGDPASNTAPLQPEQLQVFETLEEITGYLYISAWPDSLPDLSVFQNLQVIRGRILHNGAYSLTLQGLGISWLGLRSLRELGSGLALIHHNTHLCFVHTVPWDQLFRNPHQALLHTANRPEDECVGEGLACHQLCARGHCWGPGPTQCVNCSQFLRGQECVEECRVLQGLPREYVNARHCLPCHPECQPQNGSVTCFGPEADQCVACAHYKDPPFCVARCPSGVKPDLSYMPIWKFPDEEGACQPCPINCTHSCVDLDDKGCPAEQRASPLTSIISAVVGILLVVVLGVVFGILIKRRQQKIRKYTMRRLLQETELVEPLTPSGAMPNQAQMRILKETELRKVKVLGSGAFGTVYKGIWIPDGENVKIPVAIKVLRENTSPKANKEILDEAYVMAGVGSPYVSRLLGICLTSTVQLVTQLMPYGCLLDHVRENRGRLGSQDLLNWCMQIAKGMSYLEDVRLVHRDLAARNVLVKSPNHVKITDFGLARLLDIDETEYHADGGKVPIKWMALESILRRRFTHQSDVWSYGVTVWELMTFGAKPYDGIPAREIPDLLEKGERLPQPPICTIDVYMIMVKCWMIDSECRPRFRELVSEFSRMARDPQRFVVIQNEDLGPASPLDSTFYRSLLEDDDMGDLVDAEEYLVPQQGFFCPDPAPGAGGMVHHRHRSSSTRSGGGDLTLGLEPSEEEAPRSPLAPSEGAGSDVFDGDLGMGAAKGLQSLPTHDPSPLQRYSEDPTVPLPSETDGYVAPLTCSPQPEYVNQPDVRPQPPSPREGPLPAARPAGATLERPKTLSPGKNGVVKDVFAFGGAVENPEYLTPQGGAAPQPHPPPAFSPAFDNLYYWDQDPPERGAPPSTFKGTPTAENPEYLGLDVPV

IC50 [1] | IC50 [2] | IC50 [3] | Compound | other results
874 nM | 397 nM | 424 nM | COCCCN1CCN([C@H]2CC[C@@H](n3nc(-c4ccc(Nc5nc6cccc(Cl)c6o5)cc4)c4c(N)ncnc43)CC2)CC1 | 
63 nM | 29 nM | 49 nM | CN1CCN([C@H]2CC[C@H](n3nc(-c4ccc(Nc5nc6cccc(Cl)c6o5)c(Cl)c4)c4c(N)ncnc43)CC2)CC1 | 
530 nM | 478 nM | 22 nM | Cc1cc(Nc2nc3cccc(Cl)c3o2)ccc1-c1nn([C@H]2CC[C@H](N3CCN(C)CC3)CC2)c2ncnc(N)c12 | 
393 nM | 200 nM | 77 nM | CN1CCN([C@H]2CC[C@@H](n3nc(-c4ccc(Nc5nc6cccc(Cl)c6o5)cc4)c4c(N)ncnc43)CC2)CC1 | 
2270 nM | 4030 nM | 160 nM | Cc1cc(C)c2oc(Nc3ccc(-c4nn([C@H]5CC[C@@H](N6CCN(C)CC6)CC5)c5ncnc(N)c45)cc3F)nc2c1 | 
31.5 nM | 7.5 nM | 12.5 nM | CN1CCN([C@H]2CC[C@H](n3nc(-c4ccc(Nc5nc6cccc(Cl)c6o5)cc4)c4c(N)ncnc43)CC2)CC1 | half-life [4]: 8.4 h; Tmax [5]: 3 h; AUC [6]: 190 ng·h/mL; IC50 [7]: 340 nM; AUC [8]: 380 ng·h/mL; bioavailability [9]: 30%; bioavailability [10]: 20%; Cmax [11]: 160 nM; inhibition in vivo at 30 mg/kg [12]: 50%; inhibition [13]: Active; half-life [14]: 2.4 h; clearance [15]: 15.2 mL/min/kg; AUC [16]: 1260 ng·h/mL; EC50 [17]: > 1000 nM; IC50 [17]: 2300 nM; Cmax [18]: 170 nM; AUC [19]: 940 ng·h/mL; IC50 [20]: 207 nM; Tmax [21]: 8 h; clearance [22]: 31.8 mL/min/kg
97 nM | 15.1 nM | 115 nM | CC(C)N1CCC(N2CCC(n3nc(-c4ccc(Nc5nc6cccc(Cl)c6o5)cc4)c4c(N)ncnc43)CC2)CC1 | 
1840 nM | 21.5 nM | 126 nM | CN(C)C(=O)CN1CCN([C@H]2CC[C@H](n3nc(-c4ccc(Nc5nc6cccc(Cl)c6o5)cc4)c4c(N)ncnc43)CC2)CC1 | 
53.7 nM | 9.8 nM | 45.1 nM | CC(C)N1CCN([C@H]2CC[C@H](n3nc(-c4ccc(Nc5nc6cccc(Cl)c6o5)cc4)c4c(N)ncnc43)CC2)CC1 | 
1130 nM | 5230 nM | 348 nM | Cc1cc(Cl)c2oc(Nc3ccc(-c4nn([C@H]5CC[C@@H](N6CCN(C)CC6)CC5)c5ncnc(N)c45)cc3)nc2c1 | 
852 nM | 1350 nM | 72 nM | CN1CCN([C@H]2CC[C@@H](n3nc(-c4ccc(Nc5nc6cccc(Cl)c6o5)c(F)c4)c4c(N)ncnc43)CC2)CC1 | 
1450 nM | > 62500 nM | 94 nM | Cc1cc(Br)c2oc(Nc3ccc(-c4cn([C@H]5CC[C@@H](N6CCN(C)CC6)CC5)c5ncnc(N)c45)cc3F)nc2c1 | 
639 nM |  | 584 nM | CN1CCN([C@H]2CC[C@@H](n3nc(-c4ccc(Nc5nc6cc(Cl)cc(Cl)c6o5)cc4)c4c(N)ncnc43)CC2)CC1 | 
3590 nM |  | 179 nM | COC(=O)c1cccc2nc(Nc3ccc(-c4nn([C@H]5CC[C@@H](N6CCN(C)CC6)CC5)c5ncnc(N)c45)cc3)oc12 | 
1020 nM | 334 nM | 42 nM | Nc1ncnc2c1c(-c1ccc(Nc3nc4cccc(Cl)c4o3)cc1)nn2[C@H]1CC[C@H](N2CCOCC2)CC1 | 
1660 nM |  | 810 nM | CN1CCN([C@H]2CC[C@@H](n3nc(-c4ccc(Nc5nc6ccccc6o5)cc4)c4c(N)ncnc43)CC2)CC1 | 
 | 15.4 nM | 4.1 nM | CN1CCN([C@H]2CC[C@H](n3nc(-c4ccc(Nc5nc6cccc(Cl)c6o5)cc4Cl)c4c(N)ncnc43)CC2)CC1 | 
322 nM | 62 nM | 174 nM | CC(C)N1CCN([C@H]2CC[C@@H](n3nc(-c4ccc(Nc5nc6cccc(Cl)c6o5)cc4)c4c(N)ncnc43)CC2)CC1 | 
37 nM | 16 nM | 7.5 nM | CN1CCN([C@H]2CC[C@H](n3nc(-c4ccc(Nc5nc6cccc(Cl)c6o5)c(F)c4)c4c(N)ncnc43)CC2)CC1 | IC50 [7]: 362 nM; EC50 [17]: > 1000 nM; IC50 [17]: 2880 nM; IC50 [20]: 87 nM
 |  |  | CN1CCN([C@H]2C[C@@H](c3nc(-c4ccc5ccc(-c6ccccc6)nc5c4)c4c(N)nccn43)C2)CC1 | IC50 [7]: > 30000 nM; IC50 [17]: > 30000 nM; IC50 [20]: 65 nM
2810 nM |  | 113 nM | CN1CCN([C@H]2CC[C@@H](n3nc(-c4ccc(Nc5nc6cccc(C#N)c6o5)cc4)c4c(N)ncnc43)CC2)CC1 | 
1470 nM |  | 415 nM | CN1CCN([C@H]2CC[C@@H](n3nc(-c4ccc(Nc5nc6cc(Cl)ccc6o5)c(F)c4)c4c(N)ncnc43)CC2)CC1 | 
108 nM | 21.5 nM | 72.4 nM | COCCCN1CCN([C@H]2CC[C@H](n3nc(-c4ccc(Nc5nc6cccc(Cl)c6o5)cc4)c4c(N)ncnc43)CC2)CC1 | 
156 nM |  | 196 nM | Cc1cc(-c2nn([C@H]3CC[C@H](N4CCN(C)CC4)CC3)c3ncnc(N)c23)ccc1Nc1nc2cccc(Cl)c2o1 | 
99 nM | 14.5 nM | 108 nM | CN1CCC(N2CCC(n3nc(-c4ccc(Nc5nc6cccc(Cl)c6o5)cc4)c4c(N)ncnc43)CC2)CC1 | 
264 nM | 13.8 nM | 283 nM | COCCCN1CCC(N2CCC(n3nc(-c4ccc(Nc5nc6cccc(Cl)c6o5)cc4)c4c(N)ncnc43)CC2)CC1 | 
